# How the values were obtained:
# Type in all cases: functional
# [1] = tested on: Candida albicans; assay: In vitro antifungal activity against Candida albicans
# In short: (§1)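 Broth microdilution MIC in Sabouraud's glucose broth; final inocula 1 × 10^5 cells/mL (yeast) or 1 × 10^5 conidia/mL (mold and dermatophyte).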
# [2] = tested on: Trichophyton benhamiae; assay: In vitro antifungal activity against Trichophyton asteroides; in short: as §1
# [3] = tested on: Aspergillus fumigatus; assay: In vitro antifungal activity against Aspergillus fumigatus; in short: as §1
# [4] = tested on: Candida albicans; assay: Minimum effective concentration for inhibition of pseudomycelium formation in Candida albicans; settings: for minimal effective concentration: Candida albicans, read-out: MEC
# In short: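 C. albicans KE-2 (clinical isolate) at a final 1 × 10^6 yeast cells/mL in EMEM with 20% calf serum; compounds diluted by the same microtiter system as for MICs. After incubation, wells were Giemsa-stained (5% in phosphate buffer) and read by microscope. MEC is the lowest concentration preventing typical pseudomycelium formation.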
# [5] = tested on: Mus musculus; assay: Ratio of in vivo number of survivors / total infected; parameters: reference not given here
# [6] = Candida albicans, read-out: MIC
# [7] = Trichophyton benhamiae, read-out: MIC
# [8] = Aspergillus fumigatus, read-out: MIC
Structure (SMILES),"MIC [1, 6] [µg/mL]","MIC [2, 7] [µg/mL]","MIC [3, 8] [µg/mL]",minimal effective concentration [4] [µg/mL],No. of survivors [5],MIC [2] [µg/mL],MIC [3] [µg/mL],MEC [4] [µg/mL],MIC [1] [µg/mL]
O=C1O[C@H](c2ccccc2)[C@@](Cn2cncn2)(c2ccc(Cl)cc2Cl)O1,100,0.16,> 100,0.16,0,–,–,–,–
CC(C)CC(=O)C(O)(Cn1cncn1)c1ccc(Cl)cc1 (stereo not drawn),100,0.1,50,0.04,0,–,–,–,–
O=C(c1ccc(Cl)cc1Cl)C(O)(Cn1ccnc1)c1ccc(Cl)cc1 (stereo not drawn),25,0.1,25,2.5,0,–,–,–,–
CC(C)CC(=O)C(O)(Cn1cncn1)c1ccc(Cl)cc1Cl (stereo not drawn),100,0.1,100,0.02,0,–,–,–,–
OC(c1ccccc1Cl)C(O)(Cn1cncn1)c1ccccc1Cl (stereo not drawn),100,0.1,6.3,0.08,2,–,–,–,–
CC(O)(c1ccc(F)cc1)C(O)(Cn1cncn1)c1ccc(F)cc1 (stereo in doubt; 160),–,–,–,–,2,0.1,25,0.16,–
CC(C)[C@H]1OC(=O)O[C@@]1(Cn1cncn1)c1ccc(Cl)cc1,> 100,6.3,> 100,0.63,–,–,–,–,–
CC(O)(c1ccc(F)cc1)C(O)(Cn1cncn1)c1ccc(F)cc1 (stereo in doubt; 161),> 100,0.2,–,–,–,–,100,2.5,–
O=C1O[C@H](c2ccc(Cl)cc2)[C@@](Cn2cncn2)(c2ccc(Cl)cc2Cl)O1 (stereo in doubt; 115),> 100,0.2,> 100,0.04,–,–,–,–,–
CCCCC(O)(Cn1cncn1)C(=O)c1ccccc1Cl (stereo not drawn),> 100,0.4,50,0.63,–,–,–,–,–
O=C(c1ccc(Cl)cc1Cl)C(O)(Cn1cnnc1)c1ccc(Cl)cc1Cl (stereo not drawn),> 100,25,> 100,> 20,–,–,–,–,–
CC(O)(c1ccc(F)cc1)C(O)(Cn1ccnc1)c1ccc(Cl)cc1 (stereo not drawn),> 100,0.4,> 100,2.5,–,–,–,–,–
O=C(c1ccc(F)cc1)C(O)(Cn1cnnc1)c1ccc(Cl)cc1Cl (stereo not drawn),> 100,> 100,> 100,> 20,–,–,–,–,–
OC(c1ccccc1Cl)C(O)(Cn1cncn1)c1ccccc1 (stereo not drawn),> 100,0.8,> 100,> 20,–,–,–,–,–
CCCCC(O)(Cn1cncn1)C(=O)c1ccc(Cl)cc1Cl (stereo not drawn),100,0.1,50,0.31,–,–,–,–,–
O=C(c1ccc(F)cc1)C(O)(Cn1cncn1)c1ccc(F)cc1 (stereo not drawn),100,0.79,> 100,10,–,–,–,–,–
CC(C)C(C)(O)C(O)(Cn1cncn1)c1ccccc1 (stereo not drawn),> 100,6.3,> 100,10,–,–,–,–,–
O=C(c1ccc(Cl)cc1)C(O)(Cn1cncn1)c1ccccc1Cl (stereo not drawn),> 100,0.8,> 100,10,–,–,–,–,–
CCCC(=O)C(O)(Cn1cncn1)c1ccccc1Cl (stereo not drawn),> 100,0.8,100,0.04,–,–,–,–,–
Cc1ccc(C(=O)C(O)(Cn2cncn2)c2ccc(C)cc2)cc1 (stereo not drawn),> 100,1.56,> 100,20,–,–,–,–,–
O=C1O[C@H](c2ccccc2)[C@@](Cn2cncn2)(c2ccccc2Cl)O1,> 100,6.3,> 100,0.31,–,–,–,–,–
O=C(c1ccc(F)cc1)C(O)(Cn1ccnc1)c1ccc(Cl)cc1Cl (stereo not drawn),> 100,0.1,> 100,1.25,–,–,–,–,–
O=C(c1ccc(Cl)cc1)C(O)(Cn1cncn1)c1ccc(Cl)cc1 (stereo not drawn),50,0.39,> 100,20,–,–,–,–,–
Fc1ccc([C@H]2OCO[C@]2(Cn2cncn2)c2ccc(Cl)cc2Cl)cc1,> 100,0.1,> 100,0.31,–,–,–,–,–
O=C(c1cccs1)C(O)(Cn1ccnc1)c1ccc(Cl)cc1 (stereo not drawn),> 100,0.8,> 100,5,–,–,–,–,–
CCCC[C@H]1OC(=O)O[C@]1(Cn1cncn1)c1ccc(Cl)cc1Cl,> 100,0.2,> 100,0.63,–,–,–,–,–

Structure (SMILES),"MIC [1, 6] [µg/mL]","MIC [2, 7] [µg/mL]","MIC [3, 8] [µg/mL]",minimal effective concentration [4] [µg/mL],No. of survivors [5],MIC [2] [µg/mL],MIC [3] [µg/mL],MEC [4] [µg/mL],MIC [1] [µg/mL]
CC(O)(c1ccc(F)cc1)C(O)(Cn1cncn1)c1ccc(Cl)cc1 (stereo in doubt; 163),100,0.2,> 100,–,–,–,–,0.63,–
O=C(c1ccc(Cl)cc1Cl)C(O)(Cc1ccccc1)Cn1cncn1 (stereo not drawn),> 100,1.6,> 100,5,–,–,–,–,–
COc1ccc(C(=O)C(O)(Cn2cnnc2)c2ccc(OC)cc2)cc1 (stereo not drawn),> 100,50,> 100,2.5,–,–,–,–,–
CC(C)C(=O)C(O)(Cn1cnnc1)c1ccc(Cl)cc1Cl (stereo not drawn),> 100,50,> 100,2.5,–,–,–,–,–
CCCCC(O)(c1ccc(F)cc1)C(O)(Cn1cncn1)c1ccccc1Cl (stereo in doubt; 189),> 100,0.4,50,–,–,–,–,20,–
CC(O)(c1ccc(F)cc1)C(O)(Cn1cncn1)c1ccc(Cl)cc1Cl (stereo in doubt; 174),–,–,–,–,–,0.1,50,0.31,100
OC(c1ccc(Cl)cc1)C(O)(Cn1cncn1)c1ccc(Cl)cc1Cl (stereo in doubt; 108),> 100,–,–,–,–,0.1,25,0.04,–
CCC[C@H]1OC(=O)O[C@]1(Cn1cncn1)c1ccc(Cl)cc1Cl,100,1.6,> 100,0.16,–,–,–,–,–
COc1ccccc1C(O)C(O)(Cn1cncn1)c1ccccc1OC (stereo not drawn),> 100,3.1,> 100,10,–,–,–,–,–
O=C1O[C@H](c2ccccc2)[C@@](Cn2ccnc2)(c2ccc(Cl)cc2Cl)O1,100,0.1,20,0.16,–,–,–,–,–
CC(C)[C@H]1OC(=O)O[C@]1(Cn1cncn1)c1ccc(Cl)cc1,> 100,1.6,> 100,0.31,–,–,–,–,–
CC(C)C(O)(Cn1cncn1)C(C)(O)c1ccc(Cl)cc1 (stereo not drawn),> 100,1.6,50,5,–,–,–,–,–
O=C(c1ccc(Cl)cc1Cl)C(O)(Cn1cnnc1)c1ccc(Cl)cc1 (stereo not drawn),> 100,> 100,> 100,> 20,–,–,–,–,–
CCCC(O)C(O)(Cn1cncn1)c1ccc(Cl)cc1 (stereo in doubt; 107),> 100,–,> 100,0.16,–,6.3,–,–,–
CC(O)(c1ccc(Cl)cc1)C(O)(Cn1cncn1)c1ccc(Cl)cc1 (stereo in doubt; 194),50,–,> 100,–,–,0.8,–,2.5,–
O=C(c1ccc(Cl)cc1)C(O)(Cn1ccnc1)c1ccc(Cl)cc1 (stereo not drawn),> 100,0.1,> 100,20,–,–,–,–,–
O=C(c1ccc(F)cc1)C(O)(Cn1cncn1)c1ccc(Cl)cc1 (stereo not drawn),100,0.8,> 100,1.25,–,–,–,–,–
O=C(c1cccc(Cl)c1)C(O)(Cn1cncn1)c1cccc(Cl)c1 (stereo not drawn),> 100,3.13,> 100,> 20,–,–,–,–,–
O=C1O[C@H](c2ccc(F)cc2)[C@@](Cn2cncn2)(c2ccc(F)cc2)O1,> 100,3.1,> 100,2.5,–,–,–,–,–
O=C1O[C@H](c2ccc(Cl)cc2)[C@@](Cn2cncn2)(c2ccc(Cl)cc2)O1,50,0.8,> 100,1.25,–,–,–,–,–
O=C(c1ccc(F)cc1)C(O)(Cn1cnnc1)c1ccccc1Cl (stereo not drawn),> 100,> 100,> 100,> 20,–,–,–,–,–
CC(O)(c1ccc(Cl)cc1)C(O)(Cn1ccnc1)c1ccc(Cl)cc1 (stereo not drawn),> 100,0.8,> 100,1.25,–,–,–,–,–
CC(C)[C@H]1OCO[C@@]1(Cn1cncn1)c1ccc(Cl)cc1,> 100,0.4,100,0.04,–,–,–,–,–
Cc1ccc(C(O)C(O)(Cn2cncn2)c2ccc(C)cc2)cc1 (stereo not drawn),> 100,1.6,> 100,2.5,–,–,–,–,–
O=S1O[C@H](c2ccc(Cl)cc2)[C@](Cn2cncn2)(c2ccc(Cl)cc2Cl)O1 (stereo partly drawn),> 100,0.1,> 100,0.02,–,–,–,–,–
O=C(c1ccccc1)C(O)(Cn1cncn1)c1ccccc1Cl (stereo not drawn),> 100,1.6,> 100,2.5,–,–,–,–,–

# Source: ChEMBL document CHEMBL1123760, “Synthesis and oral antifungal activity of novel azolylpropanolones and related compounds” (1987)
